Experimental data published in ChEMBL document CHEMBL1649165, “Activity profile in vitro of micafungin against Spanish clinical isolates of common and emerging species of yeasts and molds” (2009).
Values after ≈ are worked out from the molar mass of the structure shown.

What was measured:
Type in all cases: functional
[1] = system: Candida metapsilosis; test: Antimicrobial activity against Candida metapsilosis by broth microdilution method; conditions: Lodderomyces metapsilosis
Summary of the method: (§1)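 Clinical isolates from human patients, tested by broth microdilution using the AFST-EUCAST reference procedure for fermentative yeasts. The MIC was read per that reference method.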

[2] = system: Pichia norvegensis; test: Antimicrobial activity against Candida norvegensis by broth microdilution method; summary of the method: as §1
[3] = system: Lomentospora prolificans; test: Antimicrobial activity against Scedosporium prolificans by broth microdilution method
Summary of the method: (§2)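 Filamentous fungus clinical isolates tested by the AFST-EUCAST reference broth microdilution method for moulds. For echinocandins, the endpoint was the minimum effective concentration: the lowest drug concentration giving aberrant hyphal growth, read with an inverted microscope.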

[4] = system: Ustilago; test: Antimicrobial activity against Ustilago spp by broth microdilution method
[5] = system: Rhizopus arrhizus; test: Antimicrobial activity against Rhizopus oryzae by broth microdilution method; summary of the method: as §2
[6] = system: Aspergillus ochraceus; test: Antimicrobial activity against Aspergillus ochraceus by broth microdilution method
Summary of the method: (§3)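 Clinical mould isolates, tested by broth microdilution using the AFST-EUCAST reference method for filamentous fungi. For echinocandins, the endpoint was the minimum effective concentration: the lowest drug concentration giving aberrant hyphal growth, read with an inverted microscope.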

[7] = system: Aspergillus fumigatus; test: Antimicrobial activity against Aspergillus fumigatus by broth microdilution method; summary of the method: as §3
[8] = system: Aspergillus glaucus; test: Antimicrobial activity against Aspergillus glaucus by broth microdilution method; summary of the method: as §3
[9] = system: Candida tropicalis; test: Antimicrobial activity against Candida tropicalis by broth microdilution method; summary of the method: as §1
[10] = system: Trichoderma; test: Antimicrobial activity against Trichoderma spp. by broth microdilution method; summary of the method: as §2
[11] = system: Saccharomyces cerevisiae; test: Antimicrobial activity against Saccharomyces cerevisiae by broth microdilution method
[12] = system: Exophiala jeanselmei; test: Antimicrobial activity against Exophiala jeanselmei by broth microdilution method
[13] = system: Aspergillus sclerotiorum; test: Antimicrobial activity against Aspergillus sclerotiorum by broth microdilution method; summary of the method: as §3
[14] = system: [Candida] zeylanoides; test: Antimicrobial activity against Candida zeylanoides by broth microdilution method; conditions: Dujonia zeylanoides; summary of the method: as §1
[15] = system: Acremonium sp.; test: Antimicrobial activity against Acremonium sp.by broth microdilution method; summary of the method: as §3
[16] = system: Lichtheimia corymbifera; test: Antimicrobial activity against Mycocladus corymbiferus by broth microdilution method; summary of the method: as §2
[17] = system: Yarrowia lipolytica; test: Antimicrobial activity against Yarrowia lipolytica by broth microdilution method
[18] = system: Wickerhamomyces anomalus; test: Antimicrobial activity against Candida pelliculosa by broth microdilution method; conditions: Hansenula anomala; summary of the method: as §1
[19] = system: Geotrichum candidum; test: Antimicrobial activity against Galactomyces geotrichum by broth microdilution method
[20] = system: [Candida] inconspicua; test: Antimicrobial activity against Candida inconspicua by broth microdilution method; conditions: Pichia inconspicua; summary of the method: as §1
[21] = system: Trichosporon domesticum; test: Antimicrobial activity against Trichosporon mycotoxinivorans by broth microdilution method; conditions: Apiotrichum domesticum
Summary of the method: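 Spanish human clinical isolates were tested as nonfermentative yeasts by broth microdilution. The method strictly followed the EUCAST recommendations, with a minor modification to improve growth, and the read-out was the MIC.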

[22] = system: Trichosporon jirovecii; test: Antimicrobial activity against Trichosporon jirovecii by broth microdilution method; conditions: Cutaneotrichosporon jirovecii
Summary of the method: (§4)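 Nonfermentative yeast clinical isolates (Rhodotorula, Trichosporon) tested by broth microdilution. The EUCAST yeast recommendations were followed strictly, with one minor modification to improve growth. MIC was read as the endpoint.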

[23] = system: Cryptococcus deneoformans; test: Antimicrobial activity against Cryptococcus neoformans var. neoformans by broth microdilution method
Summary of the method: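 Clinical isolates of nonfermentative yeasts, tested by broth microdilution following EUCAST recommendations. The only change from that method was a minor modification to improve growth.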

[24] = system: Kazachstania pintolopesii; test: Antimicrobial activity against Candida pintolopesii by broth microdilution method; conditions: Arxiozyma pintolopesii; summary of the method: as §1
[25] = system: Scytalidium hyalinum; test: Antimicrobial activity against Scytalidium hyalinum by broth microdilution method; conditions: Neoscytalidium hyalinum; summary of the method: as §2
[26] = system: Aspergillus sydowii; test: Antimicrobial activity against Aspergillus sydowii by broth microdilution method; summary of the method: as §3
[27] = system: Kluyveromyces marxianus; test: Antimicrobial activity against Candida kefyr by broth microdilution method; summary of the method: as §1
[28] = system: Meyerozyma guilliermondii; test: Antimicrobial activity against Candida guilliermondii by broth microdilution method; summary of the method: as §1
[29] = Antimicrobial activity against Hormographiella aspergillata by broth microdilution method; conditions: Coprinopsis cinerea; summary of the method: as §2
[30] = system: Hortaea werneckii; test: Antimicrobial activity against Hortaea werneckii by broth microdilution method
[31] = system: Candida albicans; test: Antimicrobial activity against Candida albicans by broth microdilution method; summary of the method: as §1
[32] = system: Trichosporon inkin; test: Antimicrobial activity against Trichosporon inkin by broth microdilution method; summary of the method: as §4
[33] = system: Fusarium proliferatum; test: Antimicrobial activity against Fusarium proliferatum by broth microdilution method; summary of the method: as §3
[34] = system: Penicillium; test: Antimicrobial activity against Penicillium spp. by broth microdilution method; summary of the method: as §2
[35] = system: Nakaseomyces glabratus; test: Antimicrobial activity against Candida glabrata by broth microdilution method; summary of the method: as §1
[36] = system: Cladophialophora bantiana; test: Antimicrobial activity against Cladophialophora bantiana by broth microdilution method; summary of the method: as §3
[37] = system: Candida orthopsilosis; test: Antimicrobial activity against Candida orthopsilosis by broth microdilution method; conditions: Lodderomyces orthopsilosis; summary of the method: as §1
[38] = system: Phialemonium curvatum; test: Antimicrobial activity against Phialemonium curvatum by broth microdilution method; conditions: Thyridium curvatum; summary of the method: as §2
[39] = system: Torulaspora delbrueckii; test: Antimicrobial activity against Candida coliculosa by broth microdilution method; summary of the method: as §1

## C[C@@H](c1ncncc1F)[C@](O)(Cn1cncn1)c1ccc(F)cc1F [VORICONAZOLE]
[1]
  MIC50: 0.12 µg/mL (≈ 0.344 µM)
  MIC90: > 8 µg/mL
[2]
  MIC50: 0.12 µg/mL (≈ 0.344 µM)
  MIC90: > 8 µg/mL
[3]
  MIC50: > 8 µg/mL
  MIC90: > 8 µg/mL
[4]
  MIC50: 0.5 µg/mL (≈ 1.43 µM)
  MIC90: > 8 µg/mL
[5]
  MIC50: > 8 µg/mL
  MIC90: > 8 µg/mL
[6]
  MIC50: 0.25 µg/mL (≈ 0.716 µM)
  MIC90: > 8 µg/mL
[7]
  MIC50: 0.5 µg/mL (≈ 1.43 µM)
  MIC90: 1 µg/mL (≈ 2.86 µM)
[8]
  MIC50: 0.25 µg/mL (≈ 0.716 µM)
  MIC90: > 8 µg/mL
[9]
  MIC50: 0.03 µg/mL (≈ 0.0859 µM)
  MIC90: 0.12 µg/mL (≈ 0.344 µM)
[10]
  MIC50: 4 µg/mL (≈ 11.5 µM)
  MIC90: > 8 µg/mL
[11]
  MIC50: 0.06 µg/mL (≈ 0.172 µM)
  MIC90: 0.5 µg/mL (≈ 1.43 µM)
[12]
  MIC50: 0.06 µg/mL (≈ 0.172 µM)
  MIC90: > 8 µg/mL
[13]
  MIC50: 0.25 µg/mL (≈ 0.716 µM)
  MIC90: > 8 µg/mL
[14]
  MIC50: 0.12 µg/mL (≈ 0.344 µM)
  MIC90: > 8 µg/mL
[15]
  MIC50: 4 µg/mL (≈ 11.5 µM)
  MIC90: > 8 µg/mL
[16]
  MIC50: > 8 µg/mL
  MIC90: > 8 µg/mL
[17]
  MIC50: 0.5 µg/mL (≈ 1.43 µM)
  MIC90: 2 µg/mL (≈ 5.73 µM)
[18]
  MIC50: 0.12 µg/mL (≈ 0.344 µM)
  MIC90: > 8 µg/mL
[19]
  MIC50: 0.5 µg/mL (≈ 1.43 µM)
  MIC90: 1 µg/mL (≈ 2.86 µM)
[20]
  MIC50: 0.12 µg/mL (≈ 0.344 µM)
  MIC90: > 8 µg/mL
[21]
  MIC50: 0.5 µg/mL (≈ 1.43 µM)
  MIC90: > 8 µg/mL
[22]
  MIC50: 0.5 µg/mL (≈ 1.43 µM)
  MIC90: > 8 µg/mL
[23]
  MIC50: 0.12 µg/mL (≈ 0.344 µM)
  MIC90: 0.5 µg/mL (≈ 1.43 µM)
[24]
  MIC50: 0.12 µg/mL (≈ 0.344 µM)
  MIC90: > 8 µg/mL
[25]
  MIC50: 0.06 µg/mL (≈ 0.172 µM)
  MIC90: > 8 µg/mL
[26]
  MIC50: 1 µg/mL (≈ 2.86 µM)
  MIC90: 2 µg/mL (≈ 5.73 µM)
[27]
  MIC50: 0.02 µg/mL (≈ 0.0573 µM)
  MIC90: 0.02 µg/mL (≈ 0.0573 µM)
[28]
  MIC50: 0.12 µg/mL (≈ 0.344 µM)
  MIC90: > 8 µg/mL
[29]
  MIC50: 4 µg/mL (≈ 11.5 µM)
  MIC90: > 8 µg/mL
[30]
  MIC50: 0.06 µg/mL (≈ 0.172 µM)
  MIC90: > 8 µg/mL
[31]
  MIC50: 0.02 µg/mL (≈ 0.0573 µM)
  MIC90: 0.02 µg/mL (≈ 0.0573 µM)
[32]
  MIC50: 0.06 µg/mL (≈ 0.172 µM)
  MIC90: 0.12 µg/mL (≈ 0.344 µM)
[33]
  MIC50: 8 µg/mL (≈ 22.9 µM)
  MIC90: 8 µg/mL (≈ 22.9 µM)
[34]
  MIC50: 2 µg/mL (≈ 5.73 µM)
  MIC90: 8 µg/mL (≈ 22.9 µM)
[35]
  MIC50: 0.12 µg/mL (≈ 0.344 µM)
  MIC90: 1 µg/mL (≈ 2.86 µM)
[36]
  MIC50: 0.06 µg/mL (≈ 0.172 µM)
  MIC90: > 8 µg/mL
[37]
  MIC50: 0.12 µg/mL (≈ 0.344 µM)
  MIC90: > 8 µg/mL
[38]
  MIC50: 4 µg/mL (≈ 11.5 µM)
  MIC90: > 8 µg/mL
[39]
  MIC50: 0.12 µg/mL (≈ 0.344 µM)
  MIC90: > 8 µg/mL
